STEP inh = STEP phosphatase inhibitors, primary screen, biochemical, fluorescence intensity, uHTS | 360,000 tested, 0.25% active | recombinant STEP, OMFP fluorogenic substrate | inhibition, % at 20 µM;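 active means inhibition at 20 µM, scaled per plate between control wells, above about 37%, limit read from the data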
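Assay system: isolated STEP enzyme / Timing: 20 min at room temperature, dark / Doses: 20 µM, 1% DMSO / Technique: fluorescence intensity, excitation 480 nm, emission 540 nm / Reagent: fluorogenic phosphatase substrate OMFP at 25 µM final / Measure: percent inhibition scaled to no-enzyme and uninhibited-enzyme controls, plate-pattern corrected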
SUMO1 PPI mod = modulators of SUMO1 protein-protein interactions, primary screen, biochemical, uHTS; AID 602429, 2012; 360,000 tested, 0.33% active; inhibition, % at 20 µM; SUMO1 binding to a labelled peptide, TR-FRET, 1 h; in the data active means inhibition above about 37%
Target sequence (P63165 whole entry, looked up): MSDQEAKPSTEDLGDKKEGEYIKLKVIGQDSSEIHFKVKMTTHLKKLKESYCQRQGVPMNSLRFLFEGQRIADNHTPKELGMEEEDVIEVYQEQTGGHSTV
HKDC1 inhibitor = HKDC1 hexokinase inhibitors, primary screen, biochemical, fluorescence, uHTS. recombinant HKDC1, G6PDH/diaphorase resazurin coupled fluorescence. inhibition, % at 20 µM. 340,000 tested, 0.16% active;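 active means inhibition above about 35% when tested at 20 µM, limit read from the data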
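Assay system – recombinant HKDC1 (HK5) hexokinase enzyme, produced in-house · Input – HKDC1 at 5 µg/mL · Reagent – glucose plus 1 mM ATP as hexokinase substrates · Timing – 90 min reaction incubation at room temperature, dark · Measured by – G6PDH/diaphorase-coupled fluorescence, 1 mM NADP, 100 µM resazurin, 525/613 nm · Benchmarks – DMSO-enzyme wells negative, buffer-substituted wells positive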
DNMT1 block = human DNMT1 methyltransferase inhibitors, primary screen, biochemical, molecular beacon, fluorescence, HinP1I cleavage, uHTS | inhibition (reported as % activation of signal), % at 10 µM | 360,000 tested, 0.83% active | DNA (cytosine-5)-methyltransferase 1 (Homo sapiens), P26358 | AID 588458, 2011; in the data active means inhibition above about 50%
Scp-1 inhibitor = Scp-1 phosphatase inhibitors, primary screen, biochemical, colorimetric, uHTS. Recombinant Scp1, phosphopeptide, malachite green phosphate absorbance. inhibition, % at 20 µM. 340,000 tested, 0.88% active;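 active means inhibition above about 50% at 20 µM, limit read from the data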
Target sequence (Q9GZU7 76-261 limits assumed): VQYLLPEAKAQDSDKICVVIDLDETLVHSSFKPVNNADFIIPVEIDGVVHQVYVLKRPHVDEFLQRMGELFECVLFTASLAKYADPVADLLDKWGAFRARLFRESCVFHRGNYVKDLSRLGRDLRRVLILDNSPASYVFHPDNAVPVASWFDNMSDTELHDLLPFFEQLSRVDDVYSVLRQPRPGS
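System: SCP-1 catalytic domain; Reagent: Phospho 17-mer peptide substrate; Doses: one concentration, 20 µM, with 1.0% DMSO; Incubation: 45 min room-temperature reaction, 5 min colour, 30 min stabiliser; Signal: Phosphate-binding colour reagent, absorbance read at 630 nm.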
LMPTP block = LMPTP phosphatase inhibitors, primary screen, biochemical, fluorescence intensity, uHTS; Low molecular weight phosphotyrosine protein phosphatase (Homo sapiens), P24666; recombinant LMPTP-A, OMFP fluorogenic substrate; inhibition, % at 20 µM; 360,000 tested, 0.22% active; AID 651560, 2012;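 active means compounds that cut the enzyme signal by at least half of the control window in the single-dose screen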
Target sequence (P24666 whole entry, looked up): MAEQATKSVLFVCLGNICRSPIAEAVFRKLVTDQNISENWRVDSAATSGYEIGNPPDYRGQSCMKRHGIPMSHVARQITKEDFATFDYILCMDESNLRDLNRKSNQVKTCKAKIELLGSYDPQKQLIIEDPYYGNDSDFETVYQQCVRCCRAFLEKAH
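Assay system: LMPTP-A enzyme. Input: 0.625 nM LMPTP-A final. Probe or stimulus: 400 µM OMFP. Compound dosing: single 20 µM dose. Schedule: 50 min dark incubation at room temperature. Detection: fluorescence intensity of OMFP turnover product. Read-out: percent inhibition versus substrate-only and uninhibited controls. Benchmarks: no-enzyme low control, uninhibited high control.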
Hits are given with their value; . = inactive; / = no result shown; ! = not active in a repeat. This is a sample that favours compounds with a hit; in the whole collection about 1.8% have one here.

SMILES	STEP inh	SUMO1 PPI mod	HKDC1 inhibitor	DNMT1 block	Scp-1 inhibitor	LMPTP block
Cc1cccc(C)c1-n1nnnc1C(c1ccnc2ccccc12)N(CCN(C)C)Cc1ccccc1 (centres undefined)	/	.	/	/	/	.
CCOc1ccc2c(c1)c1nnc(SCC(=O)NC3CC3)nc1n2C	.	.	.	.	.	.
O=C1C=C(c2n[nH]nc2-c2ccccc2)C[C@@H](c2ccc(F)cc2)C1	.	.	/	.	/	.
Cc1ccc(CN2CCC2(C)C(=O)NC2CCc3ccccc32)cc1 (centres undefined)	.	.	/	.	/	.
CC(=O)NC1C(=O)N(CCc2ccccc2)c2ccc(Br)cc21 (centres undefined)	.	.	.	.	.	.
O=C1CC2(CCCC2)C(=O)N1CN1CCN(S(=O)(=O)c2ccc(Cl)c(Cl)c2)CC1	.	.	.	.	.	.
Cc1cccnc1CNC(=O)C1(C)CCCN1CC(C)C (centres undefined)	.	.	/	.	/	.
CC(=O)c1ccc(OCCOc2ccc([N+](=O)[O-])cc2)cc1	.	.	.	.	.	.
CC(C)C[C@@H](CNCC(=O)[C@H](CC(=O)O)NC(=O)c1[nH]cnc1C(=O)N[C@H](CN)CC(C)C)NC(=O)c1nc[nH]c1C(=O)N[C@@H](Cc1ccccc1)C(=O)O	.	48	.	.	.	.
Oc1c(CN2CCOCC2)cc(CN2CCOCC2)c(O)c1O	.	.	.	58	.	.
O=C(Nc1cccc(S(=O)(=O)NC2=NCCCCC2)c1)c1cc(-c2ccco2)nc2ccccc12	.	.	.	97	90	.
O=c1[nH]c(Nc2ccccc2Cl)cc2ccccc12	.	.	.	85	.	.
COc1ccc(CN(C)C[C@H]2OCCCC[C@H](C)Oc3ccc(NC(=O)CCC(F)(F)F)cc3C(=O)N([C@@H](C)CO)C[C@@H]2C)cc1	.	.	/	.	/	.
O=C(Nc1nccs1)c1ccc(CSc2ccccc2)o1	.	.	.	.	.	49
Cn1c(SCC(=O)Nc2ccc3nc(SCC(=O)NC4CC4)sc3c2)nnc1-c1ccccc1	.	.	.	.	.	.
COc1ccc(/C(C)=N/NC(=O)CNC(=O)/C=C\c2ccccc2)c(OC)c1	.	.	.	.	.	.
CS/C(=N\S(=O)(=O)c1cccs1)NC(=O)CSc1nc2ccccc2s1	.	38!	.	.	.	.
Cc1ccccc1Nc1cc(C)c2c(O)cccc2n1	.	.	.	.	.	67
COc1ccccc1/C=c1\sc2nc(-c3ccccc3OC)nn2c1=O	.	.	.	.	.	.
COC(=O)c1cc(O)cc(OC)c1Oc1cc(C)cc(O)c1C(=O)O	.	44	.	.	58	.
C/C=C/C=C\C(=O)Nc1cccc(C2=NOC3(C2)C[C@H](C(N)=O)N(C(=O)CC#N)C3)c1 (some centres undefined)	.	71	.	.	67	.
Cn1nnnc1Sc1ncnc2scc(-c3cc4ccccc4o3)c12	.	.	.	.	.	.
Cc1ccc(C(=O)CSc2nnc(-c3ccco3)n2C)cc1	.	.	.	.	.	.
COc1cc(/C=C2\CCCc3c2nc2ccccc2c3C(=O)O)cc(Br)c1O	.	.	.	.	.	.
CC(=O)Nc1sc2c(c1-c1nc3ccccc3s1)CN(C(C)C)CC2	.	.	.	78	.	.
SMILES	STEP inh	SUMO1 PPI mod	HKDC1 inhibitor	DNMT1 block	Scp-1 inhibitor	LMPTP block
CN(C)c1ccc(/C=C/c2nc3ccccc3c(=O)n2-c2ccc(C(=O)O)cc2)cc1	.	.	.	.	64	.
CCN1CCN(c2cc(N3CCN(C(=O)c4ccco4)CC3)c3c4c(onc24)-c2ccccc2C3=O)CC1	.	.	.	.	.	.
CCc1ccc(/C=C2/SC(=S)N(CCC(=O)Nc3ccc(C(=O)O)cc3)C2=O)cc1	.	85	/	.	/	62
Cc1ccc(NC(=O)Nn2cnnc2)cc1Cl	.	49	.	.	.	.
O=C(O)c1cccc2c1-c1ccc(Cl)cc1C2=O	.	.	.	.	.	.
COC(=O)Cc1ccc(NC(=S)N2CCCC(CO)C2)cc1 (centres undefined)	.	.	.	.	.	.
O=C(N/N=C/c1ccncc1)c1cc2c(ccc3ccccc32)o1	.	52	.	.	.	.
O=C(NC1CCCCC1)C1CCN(c2ncccn2)CC1	.	.	.	.	.	.
O=C1c2cccnc2-c2ncccc21	.	.	.	.	.	.
Cc1ccc(S(=O)(=O)N2Cc3ccccc3CC2C(=O)N(C)C)cc1 (centres undefined)	.	.	/	.	/	.
O=C(O)c1cn(C2CC2)c2cc(N3CCN(S(=O)(=O)c4ccc5c(c4)OCCO5)CC3)c(F)cc2c1=O	.	.	.	.	.	65
COc1ccc([C@@H]2C[C@H]3[C@@H](CN2S(=O)(=O)c2ccccc2)C(=O)C[C@@H](c2cccc(Cl)c2)N3S(=O)(=O)c2ccc(C)cc2)cc1	.	.	/	.	/	.
CCOC(=O)c1c(NC(=O)c2ccco2)n(C2CCCCC2)c2nc3ccccc3nc12	.	40	.	.	.	.
O=C(N/N=C/c1cc(Br)cc([N+](=O)[O-])c1O)c1ccc(NC(=O)c2ccc(F)cc2)cc1	98	.	.	.	89	61
CC1Cc2ccccc2N1C(=S)NC(=O)C1(C)CC1(Cl)Cl (centres undefined)	.	.	.	.	50	.
COc1ccccc1C(CNC(=O)c1oc2ccccc2c1C)N1CCCC1 (centres undefined)	.	.	.	.	.	.
CC(C)(C)Cc1c(-c2ccc(C#N)cc2)nc2ccc(Cl)cn12	.	.	/	.	/	.
O=C1N=c2ccccc2=C1c1sc(NS(=O)(=O)c2ccccc2)nc1O	.	.	.	.	.	.
Cc1ccc(/C=C2/Sc3ccc(C(=O)NCc4ccccn4)cc3NC2=O)cc1	.	50	.	.	.	.
COc1ccc(C(=O)Nc2nnc(CC(=O)N/N=C/c3ccc(O)cc3O)s2)cc1	.	79	/	.	/	.
COc1ccc(Br)cc1/C=c1\sc2nc(-c3ccco3)nn2c1=O	.	.	.	106	88	.
C/C(N)=C(/C#N)C(=O)CSc1nnc(Nc2c(C)cccc2C)s1	.	.	.	.	70	.
